# What was measured:
# [1] = system: pAKT; test: Western blots of PI3K signaling feedback over time; type: cell-based; settings: PIK3CAmut MFM223 cells
# In short: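 PIK3CA-mutant MFM223 and PIK3CA-WT SUM52PE cells treated with 0.5 μmol/L test compound or 1 μmol/L reference PI3Kα inhibitor, with lysates taken at several durations. Immunoblotted for pHER3 and pAKT: nitrocellulose, 5% milk/TBST block, primary 1:1,000 overnight at 4°C, HRP secondary 1:10,000, ECL/film. n=2.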
# [2] = system: PIK3CAmut solid tumors; test: Phase 1 study: antitumor activity per RECIST v1.1; type: in vivo, human
# [3] = system: pAKT, pS6, Ki67; test: IHC analysis of paired tumor tissue samples; type: in vivo, human; settings: baseline vs C1D15 biopsies, nine patients
# In short: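 Paired FFPE tumor biopsies from baseline and C1D15 during oral once-daily dosing. IHC for Ki67 (rabbit mAb clone 30-9; nuclear staining), pAKT and pS6. Cytoplasmic pAKT/pS6 scored by H-score: intensity 0, 1+, 2+, 3+. H-score = Σ(% cells at each intensity × intensity).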
# [4] = system: p110α; test: Ubiquitin pulldown; type: cell-based; settings: 6 hours
# [5] = target: p110α (Homo sapiens, UniProt P42336); test: Ubiquitin pulldown; type: cell-based; settings: PIK3CA WT cell line SUM52PE; 6 hours
# Sequence of p110α (Homo sapiens, UniProt P42336) (P42336 whole entry): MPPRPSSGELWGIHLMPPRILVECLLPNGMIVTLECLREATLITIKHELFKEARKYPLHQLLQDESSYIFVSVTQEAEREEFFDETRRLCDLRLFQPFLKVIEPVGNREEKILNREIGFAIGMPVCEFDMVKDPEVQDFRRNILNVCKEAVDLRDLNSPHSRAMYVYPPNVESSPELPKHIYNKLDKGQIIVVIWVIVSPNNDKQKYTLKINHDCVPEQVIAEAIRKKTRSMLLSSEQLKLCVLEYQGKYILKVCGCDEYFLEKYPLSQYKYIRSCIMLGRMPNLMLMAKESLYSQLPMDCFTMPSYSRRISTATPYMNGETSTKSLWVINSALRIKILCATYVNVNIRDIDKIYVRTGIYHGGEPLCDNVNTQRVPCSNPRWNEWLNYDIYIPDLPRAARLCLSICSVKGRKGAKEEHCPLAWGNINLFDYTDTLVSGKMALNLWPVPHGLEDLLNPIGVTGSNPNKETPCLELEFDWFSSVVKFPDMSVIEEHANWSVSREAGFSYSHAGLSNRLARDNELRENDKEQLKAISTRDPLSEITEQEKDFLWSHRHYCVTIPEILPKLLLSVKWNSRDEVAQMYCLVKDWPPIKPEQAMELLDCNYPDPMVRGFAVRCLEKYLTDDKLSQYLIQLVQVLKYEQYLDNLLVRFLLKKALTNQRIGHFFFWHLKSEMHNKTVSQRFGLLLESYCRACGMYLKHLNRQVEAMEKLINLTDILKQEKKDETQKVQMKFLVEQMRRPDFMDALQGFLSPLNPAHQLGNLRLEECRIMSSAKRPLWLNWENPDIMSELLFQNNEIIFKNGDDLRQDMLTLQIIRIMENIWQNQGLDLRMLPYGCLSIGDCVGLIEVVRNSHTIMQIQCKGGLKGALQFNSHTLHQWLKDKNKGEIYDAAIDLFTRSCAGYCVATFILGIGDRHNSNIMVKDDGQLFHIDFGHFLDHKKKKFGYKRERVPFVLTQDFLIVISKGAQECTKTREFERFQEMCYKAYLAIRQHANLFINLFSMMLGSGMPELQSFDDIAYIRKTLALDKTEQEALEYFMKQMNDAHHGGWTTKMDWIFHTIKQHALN
# [6] = system: HER3–p85β interaction; test: Co-IP of p85β / HER3; type: cell-based
# In short: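 Cells exposed to test compound or FGFR2 inhibitor at several concentrations for 1 h. Lysis in Tris pH 7.5/NaCl/EDTA/1% NP40/10% glycerol with protease and phosphatase inhibitors. 1 mg lysate incubated overnight with anti-p85β (1:100, 1 mL), then protein A agarose 2 h. Immunoblot on nitrocellulose with 1:1,000 primary overnight at 4°C, HRP secondary 1:10,000 1 h RT, ECL/film. n=2.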
# [7] = system: MFM223 X2.2 tumor xenograft; test: MFM223 X2.2 xenograft efficacy study; type: in vivo, NCR nude mice; settings: single agent, 25 mg/kg daily for 22 days
# [8] = system: MFM223 cell line; test: Live-cell imaging by IncuCyte, long-term proliferation; type: cell-based; settings: single agent
# In short: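 Plated at 2,000 cells/well; inhibitors added next day at set concentrations. Medium with or without inhibitors renewed every 7 days. Phase-contrast imaging every 4 h in IncuCyte Zoom; confluence tracked in six replicate wells for the whole experiment.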
# [9] = Phase 1 study: plasma pharmacokinetics, noncompartmental analysis; type: in vivo, human
# In short: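 Oral single dose on C1D1, then 7-day washout with serial plasma PK sampling, then once-daily dosing from C1D8. PK population: patients with ≥1 dose and ≥1 evaluable post-dose sample. Parameters from plasma concentration–time profiles after single and multiple doses by noncompartmental analysis, summarized by dose level.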
# [10] = Phase 1 dose-escalation study NCT03006172 arm A: safety, DLT, MTD; type: in vivo, human
# [11] = system: PIK3CA MAF in ctDNA; test: ctDNA PIK3CA mutation allele frequency dynamics; type: in vivo, human; settings: pretreatment vs on-treatment, majority of paired specimens
# [12] = target: mutated p110α (Homo sapiens, UniProt P42336, H1047R); type: cell-based; settings: FGFR2 N550K-overexpressing cells, not matched control cells; 24 h
# Sequence of mutated p110α (P42336 whole entry H1047R): as the sequence (P42336 whole entry) above, with H1047R counted along it
# Sequence of mutated p110α (O00459 whole entry partner): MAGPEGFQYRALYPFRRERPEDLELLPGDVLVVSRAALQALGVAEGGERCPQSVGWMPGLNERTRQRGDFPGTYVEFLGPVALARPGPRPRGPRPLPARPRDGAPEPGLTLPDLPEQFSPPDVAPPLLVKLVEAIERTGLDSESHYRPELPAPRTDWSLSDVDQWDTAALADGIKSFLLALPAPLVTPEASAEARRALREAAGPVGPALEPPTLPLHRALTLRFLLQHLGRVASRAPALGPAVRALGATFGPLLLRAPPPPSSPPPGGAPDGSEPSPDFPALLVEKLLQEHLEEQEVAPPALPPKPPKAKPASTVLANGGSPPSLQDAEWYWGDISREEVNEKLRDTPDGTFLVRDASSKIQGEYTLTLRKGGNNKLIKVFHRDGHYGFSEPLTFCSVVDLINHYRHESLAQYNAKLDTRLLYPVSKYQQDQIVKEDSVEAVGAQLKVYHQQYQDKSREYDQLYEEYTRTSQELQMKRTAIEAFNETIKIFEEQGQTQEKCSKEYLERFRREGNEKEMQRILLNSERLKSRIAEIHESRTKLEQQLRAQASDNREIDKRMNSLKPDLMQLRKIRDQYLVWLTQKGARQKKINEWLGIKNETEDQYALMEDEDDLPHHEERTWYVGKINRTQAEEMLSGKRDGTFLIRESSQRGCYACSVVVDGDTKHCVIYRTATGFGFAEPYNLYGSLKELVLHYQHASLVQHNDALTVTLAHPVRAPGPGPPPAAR
# [13] = system: FDG uptake of target lesions; test: FDG-PET imaging pharmacodynamic response; type: in vivo, human
# In short: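 FDG-PET at baseline and after 2 weeks of oral once-daily dosing (C1D22–28; C1D15–22 for backfill). On-treatment scans 1–4 h post-dose; blood glucose <180 mg/dL required. Central read by one radiologist; up to five target lesions (tumor:background ≥2:1, longest diameter ≥15 mm). PMR: >25% decrease in mean % change of lean-body-mass-corrected SUVmax, no new FDG-avid lesions.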
# [14] = system: FGFR2-expressing cell lines; settings: excess Bliss score, n=14 cell lines, Supplementary Fig. S11
# [15] = system: phosphorylation of FGFR, FRS2α, PLCɣ, AKT, and ERK; test: Western blots of FGFR signaling; type: cell-based; settings: SUM52PE, MFE296, and AN3CA cells; 24 h
# In short: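 Lysates resolved and transferred to nitrocellulose; blocked 1 h in 5% milk/TBST (20 mM Tris-HCl pH 7.5, 135 mM NaCl, 0.1% Tween 20) at RT. Primary antibodies 1:1,000 overnight at 4°C; HRP anti-mouse or anti-rabbit 1:10,000 1 h RT. Detection by ECL and film.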
# [16] = system: SUM52PE, MFE296, AN3CA and MFE280 cell lines; test: Dose-response proliferation assays; type: cell-based; settings: MFE296, AN3CA (FGFR2-high) and MFE280 (FGFR2-low)
# [17] = system: phosphorylation of FGFR2, HER3 and AKT; test: Immunoblotting after 1 hour treatment; type: cell-based; settings: solely in MFE280 cells, 2-μmol/L
# In short: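 Cells treated 1 h with 0.03 μmol/L FGFR2 inhibitor or 2 μmol/L lapatinib, then immunoblotted. Transfer to nitrocellulose; block 1 h in 5% milk/TBST RT. Primary antibody 1:1,000 overnight at 4°C; HRP secondary 1:10,000 1 h RT; ECL with film. n=2.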
# [18] = system: RAS-GTP; test: RAS-GTP pulldown and RAS co-IP; type: cell-based; settings: MFM223 or MFE280 cells
# In short: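 Cells treated with FGFR2 inhibitor or lapatinib for varying durations. Lysis on ice in 25 mM Tris pH 7.5, 150 mM NaCl, 1 mM EDTA, 1% NP40, 5 mM MgCl2, 10% glycerol plus inhibitors. Lysates incubated with capture bead conjugate or mouse IgG magnetic beads (control) at 4°C for 5 h. Beads washed 3× in cold buffer, eluted in sample buffer, immunoblotted.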
compound,measurement,setting,value
C[C@H](Nc1ccc2c(c1)OCCn1cc(N3C(=O)OC[C@H]3C(F)F)nc1-2)C(N)=O [inavolisib],time to pAKT reactivation,[1]; 0.5-μmol/L inavolisib,24 hours
same,median progression-free survival (PFS),"[2]; 95% CI, 3.5–7.3",3.7 months
same,landmark PFS rate at 6 months,"[2]; 95% CI, 15–59",37%
same,clinical benefit rate,[2]; N = 20 (n = 9),45%
same,best overall response rate (PR),"[2]; patients with measurable disease (n = 19), RECIST v1.1",26%
same,duration of response,"[2]; responders with a confirmed response, 95% CI, 3.0–not evaluable",3.7 months
same,"PI3K pathway activity (H-scores pAKT, pS6) and Ki67 proliferation",[3],consistent decrease
same,ubiquitination of p110α,[4]; PIK3CAmut cell lines MFM223 and MFE280,induced ubiquitination
same,ubiquitination of p110α,[5],no ubiquitination
same,binding of p85β to HER3,"[6]; SUM52PE, MFM223, and MFE280 cells, 1 hour",did not affect
same,tumor growth,[7],did not result in tumor growth inhibition
same,day of rebound in proliferation (resistance) after treatment initiation,[8],11 days
same,accumulation,[9]; continuous once-daily dosing,twofold
same,half-life,"[9]; human, plasma, oral",16 h
same,plasma exposure versus dose,"[9]; single and multiple doses, 6-12 mg",dose-proportional
same,DLT-evaluable patients who experienced DLTs,"[10]; 12-mg dose group, grade 4 hyperglycemia and grade 3 fatigue that lasted 5 days",two of four
same,"Alopecia, related AE","[10]; All grades, N = 20",3 (15) n (%)
same,"Asthenia, related AE","[10]; All grades, N = 20",2 (10) n (%)
same,"Constipation, related AE","[10]; All grades, N = 20",2 (10) n (%)
same,"Decreased appetite, related AE","[10]; All grades, N = 20",4 (20) n (%)
same,"Diarrhea, related AE","[10]; All grades, N = 20",9 (45) n (%)
same,"Dysgeusia, related AE","[10]; All grades, N = 20",2 (10) n (%)
same,"Fatigue, related AE","[10]; All grades, N = 20",3 (15) n (%)
same,"Flatulence, related AE","[10]; All grades, N = 20",2 (10) n (%)
same,"Headache, related AE","[10]; All grades, N = 20",2 (10) n (%)
same,"Hyperglycemia, related AE","[10]; All grades, N = 20",14 (70) n (%)
same,"Hyponatremia, related AE","[10]; All grades, N = 20",2 (10) n (%)
same,"Lymphopenia, related AE","[10]; All grades, N = 20",2 (10) n (%)
same,"Nausea, related AE","[10]; All grades, N = 20",3 (15) n (%)
same,"Stomatitis (grouped term), related AE","[10]; All grades, N = 20",4 (20) n (%)
same,"Taste disorder, related AE","[10]; All grades, N = 20",2 (10) n (%)
same,"Thrombocytopenia, related AE","[10]; All grades, N = 20",2 (10) n (%)
same,"Total number of patients with at least one AE, related AE","[10]; All grades, N = 20",19 (95) n (%)
same,"Vision blurred, related AE","[10]; All grades, N = 20",2 (10) n (%)
same,"Vomiting, related AE","[10]; All grades, N = 20",4 (20) n (%)
same,"Weight decreased, related AE","[10]; All grades, N = 20",3 (15) n (%)
same,patients with at least one related AE leading to dose modification,"[10]; Eleven patients, N = 20",55%
same,"Alopecia, related AE","[10]; Grades 3–5, N = 20",0 n (%)
same,"Asthenia, related AE","[10]; Grades 3–5, N = 20",1 (5) n (%)
same,"Constipation, related AE","[10]; Grades 3–5, N = 20",0 n (%)
same,"Decreased appetite, related AE","[10]; Grades 3–5, N = 20",0 n (%)
same,"Diarrhea, related AE","[10]; Grades 3–5, N = 20",0 n (%)
same,"Dysgeusia, related AE","[10]; Grades 3–5, N = 20",0 n (%)
same,"Fatigue, related AE","[10]; Grades 3–5, N = 20",1 (5) n (%)
same,"Flatulence, related AE","[10]; Grades 3–5, N = 20",0 n (%)
same,"Headache, related AE","[10]; Grades 3–5, N = 20",0 n (%)
same,"Hyperglycemia, related AE","[10]; Grades 3–5, N = 20",4 (20) n (%)
same,"Hyponatremia, related AE","[10]; Grades 3–5, N = 20",0 n (%)
same,"Lymphopenia, related AE","[10]; Grades 3–5, N = 20",1 (5) n (%)
same,"Nausea, related AE","[10]; Grades 3–5, N = 20",1 (5) n (%)
same,"Stomatitis (grouped term), related AE","[10]; Grades 3–5, N = 20",0 n (%)
same,"Taste disorder, related AE","[10]; Grades 3–5, N = 20",0 n (%)
same,"Thrombocytopenia, related AE","[10]; Grades 3–5, N = 20",0 n (%)
same,"Total number of patients with at least one AE, related AE","[10]; Grades 3–5, N = 20",8 (40) n (%)
same,"Vision blurred, related AE","[10]; Grades 3–5, N = 20",0 n (%)
same,"Vomiting, related AE","[10]; Grades 3–5, N = 20",0 n (%)
same,"Weight decreased, related AE","[10]; Grades 3–5, N = 20",1 (5) n (%)
same,grade 5 AE,[10]; N = 20,No grade 5 AE
same,grade of treatment-related diarrhea events,[10]; N = 20,1 to 2
same,treatment-related grade ≥3 gastrointestinal toxicities,[10]; N = 20,No treatment-related grade ≥3 gastrointestinal toxicities
same,serious AE related to inavolisib,"[10]; grade 4 hyperglycemia, 12-mg cohort",One patient
same,colitis,"[10]; monotherapy, including nine patients on treatment for ≥5 months",not observed
same,maximum tolerated dose (MTD),"[10]; once daily oral, patients with PIK3CAmut solid tumors",9 mg
same,treatment-related rash,"[10]; one patient, grade 1, N = 20",5%
same,PIK3CA MAF over time,[11],decreased
same,mutated p110α protein level,[12],degradation
same,mean reduction in uptake,[13]; 6 mg,25%
same,patients achieving a PMR,"[13]; 6 mg, 4/7",57%
same,mean reduction in uptake,[13]; >6 mg,43%
same,patients achieving a PMR,"[13]; >6 mg, 12/13",92%
C[C@@H](Oc1ccc2[nH]nc(/C=C/c3cnn(CCO)c3)c2c1)c1c(Cl)cncc1Cl [LY2874455],combination effect with inavolisib,[14],synergized
CCN1CCN(c2ccc(Nc3cc(N(C)C(=O)Nc4c(Cl)c(OC)cc(OC)c4Cl)ncn3)cc2)CC1 [infigratinib],reduction of phosphorylation of FGFR and downstream effectors,[15],equal potency
same,combination effect with inavolisib,[14],synergized
same,sensitivity of cell lines,[16],sensitive
"Cc1nc(NC(=O)N2CCC[C@H]2C(N)=O)sc1-c1ccnc(C(C)(C)C(F)(F)F)c1 [alpelisib, reference compound]",time to pAKT rebound,[1]; 1-μmol/L alpelisib,30 minutes
"CS(=O)(=O)CCNCc1ccc(-c2ccc3ncnc(Nc4ccc(OCc5cccc(F)c5)c(Cl)c4)c3c2)o1 [lapatinib, reference compound]",phosphorylation of HER3 and AKT,[17],decreased phosphorylation
same,effect on inavolisib-induced p110α ubiquitination,"[4]; MFE280 cells, combined with inavolisib",prevented
same,RAS-GTP levels and RAS–p110α interaction,[18],affected neither
same,HER3–p85β interaction,"[6]; MFE280 FGFR2-low cells, 1 h",suppressed
